Source: ChEMBL document CHEMBL1143585, “Synthesis of some cryptolepine analogues, assessment of their antimalarial and cytotoxic activities, and consideration of their antimalarial mode of action” (J Med Chem, 2005)

Tests used:
Plasmodium falciparum [1] = assay: […] accumulation into acidic parasitic food vacuole at pH=5.5; assay type: functional
[2] = Ionization constant for the compound; assay type: physicochemical
Plasmodium falciparum [3] = assay: Normalized IC50 as product of antiplasmodial IC50 and vacuolar accumulation IC50; assay type: functional, organism-based
[4] = biological target: T1, Histidine-rich protein PFHRP-II (Plasmodium falciparum) (UniProt P05227); assay: Antiplasmodial activity as IC50 against Beta-hematin formation; assay type: functional
T1 sequence (whole entry): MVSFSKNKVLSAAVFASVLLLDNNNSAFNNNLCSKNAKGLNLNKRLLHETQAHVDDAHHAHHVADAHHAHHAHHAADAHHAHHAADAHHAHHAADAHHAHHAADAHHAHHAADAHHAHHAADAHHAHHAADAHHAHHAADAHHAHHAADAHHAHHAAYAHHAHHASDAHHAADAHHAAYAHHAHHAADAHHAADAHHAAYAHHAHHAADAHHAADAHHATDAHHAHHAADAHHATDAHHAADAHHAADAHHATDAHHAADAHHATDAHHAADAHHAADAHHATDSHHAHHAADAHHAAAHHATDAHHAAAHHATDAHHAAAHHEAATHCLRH
Procedure, shortened: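 β-Hematin inhibition (BHIA) assay: hemin (0.4 µmol/well) in DMSO with compound at 0.25–2 (or 4) molar equivalents to hemin, in triplicate. Final DMSO was 25%. Formation started with 8 M acetate buffer pH 5.0, then 37 °C for 18 h. The centrifuged pellet was dissolved in 0.1 M NaOH and read at 405 nm. BHIA50 is the drug equivalents relative to hemin giving 50% inhibition.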

MAC15A [5] = assay: Ratio of cytotoxic to that of antiplasmodial activity was determined; assay type: functional, Mus musculus
Plasmodium falciparum [6] = assay: In vitro antiplasmodial activity for Plasmodium falciparum; assay type: functional, organism-based; settings: Plasmodium falciparum
Procedure, shortened: (§1)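 P. falciparum K1 ring-stage cultures in human A+ erythrocytes (RPMI 1640, A+ serum, glucose), at 2.5% hematocrit and 1% parasitemia. Two-fold serial dilutions in duplicate, final DMSO ≤0.5%. Incubated 48 h at 37 °C under 93% N2/3% O2/4% CO2. Growth read as parasite lactate dehydrogenase activity (APAD/NBT, 550 nm). IC50 by linear regression; at least three separate determinations.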

MAC15A [7] = assay: Cytotoxicity against MAC15A mouse adenocarcinomas of the colon cells; assay type: functional, cell-based; settings: Mus musculus, MAC15A
Procedure, shortened: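 MTT assay. MAC15A cells were seeded at 2 × 10^3 per well and attached overnight at 37 °C, 5% CO2. Drugs were dissolved in DMSO and diluted in medium (max 0.1% DMSO), eight wells per concentration, 96 h exposure. MTT (0.5 mg/mL) was then added for 24 h. Formazan was dissolved in DMSO and read at 550 nm. Survival is relative to vehicle control; IC50 from triplicate experiments.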

Mus musculus [8] = assay: Mean survival time taken as number of days before illness due to Plasmodium berghei when mice (Mus musculus) treated with 50 mg/kg dose for 4 days; assay type: functional
Procedure, shortened: (§2)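 Peters' 4-day suppressive test in female BALB/c mice (18-20 g), five per group. Each mouse got 1 × 10^7 P. berghei ANKA-infected erythrocytes iv. Drug was given ip in 0.2 mL daily for 4 consecutive days. Survival time was the number of days before signs of malaria illness, compared with untreated infected controls.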

Mus musculus [9] = assay: In vivo antimalarial activity of compound against Plasmodium berghei in mice (Mus musculus) at dose of 50 mg/kg treated for 4 days; assay type: functional
Mus musculus [10] = assay: In vivo antimalarial activity of compound against Plasmodium berghei was determined as suppression of parasitemia in mice (Mus musculus) at 50 mg/kg treated for 4 days; assay type: functional
Plasmodium falciparum [11] = assay: […] accumulation into acidic parasitic food vacuole (pH=5.5) relative to Cryptolepine; assay type: functional
Procedure, shortened: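 Calculated from each compound's spectrophotometric pKa via a pH-trapping equation, assuming food-vacuole pH 5.5 and external pH 7.4. The result is expressed relative to cryptolepine's ratio. pKa came from UV spectra (0.05 mg mL-1) in at least seven buffers of pH 5.8–13.0, plus 0.1 M NaOH and 0.1 M HCl. pKa was taken as the midpoint of the λmax absorbance plot. Two experiments per compound.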

Mus musculus [12] = organism: Mus musculus; assay: Mean survival time taken as number of days before illness due to Plasmodium berghei in untreated mice (Mus musculus); assay type: functional; procedure, shortened: as §2
Plasmodium falciparum [13] = assay: In vitro antiplasmodial concentration against multidrug-resistant Plasmodium falciparum K1; assay type: functional, organism-based; procedure, shortened: as §1
Mus musculus [14] = assay: In vivo antimalarial activity of compound against Plasmodium berghei was determined as suppression of parasitemia in mice (Mus musculus) at 12.5 mg/kg treated for 4 days; assay type: functional
Procedure, shortened: (§3)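 Peters 4-day suppressive test in female BALB/c mice (18–20 g), five per group. Mice were infected iv with 1 × 10^7 P. berghei ANKA-infected erythrocytes. Drug was given ip daily for four consecutive days. Blood smears were taken on day 5, and % parasitemia suppression was calculated against untreated infected controls. Survival was recorded as days until signs of malaria illness.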

Mus musculus [15] = assay: In vivo antimalarial activity of compound against Plasmodium berghei in mice (Mus musculus) at dose of 25 mg/kg treated for 4 days; assay type: functional; procedure, shortened: as §3
Mus musculus [16] = assay: In vivo antimalarial activity of compound against Plasmodium berghei was determined as suppression of parasitemia in mice (Mus musculus) at 25 mg/kg treated for 4 days; assay type: functional; procedure, shortened: as §3
Mus musculus [17] = assay: In vivo antimalarial activity of compound against Plasmodium berghei in mice (Mus musculus) at dose of 12.5 mg/kg treated for 4 days; assay type: functional; procedure, shortened: as §3
Mus musculus [18] = assay: In vivo antimalarial activity of compound against Plasmodium berghei in mice (Mus musculus) at dose of 3.125 mg/kg treated for 4 days; assay type: functional; procedure, shortened: as §3
Mus musculus [19] = assay: In vivo antimalarial activity of compound against Plasmodium berghei was determined as suppression of parasitemia in mice (Mus musculus) at 3.125 mg/kg treated for 4 days; assay type: functional; procedure, shortened: as §3
Mus musculus [20] = assay: Mean survival time taken as number of days before illness due to Plasmodium berghei when mice (Mus musculus) treated with 12.5 mg/kg dose for 4 days; assay type: functional; procedure, shortened: as §2
Mus musculus [21] = assay: In vivo antimalarial activity of compound against Plasmodium berghei in mice (Mus musculus) at dose of 6.25 mg/kg treated for 4 days; assay type: functional; procedure, shortened: as §3
Mus musculus [22] = assay: In vivo antimalarial activity of compound against Plasmodium berghei was determined as suppression of parasitemia in mice (Mus musculus) at 6.25 mg/kg treated for 4 days; assay type: functional; procedure, shortened: as §3
Mus musculus [23] = assay: Mean survival time taken as number of days before illness due to Plasmodium berghei when mice (Mus musculus) treated with 6.25 mg/kg dose for 4 days; assay type: functional; procedure, shortened: as §2
Mus musculus [24] = assay: Mean survival time taken as number of days before illness due to Plasmodium berghei when mice (Mus musculus) treated with 25 mg/kg dose for 4 days; assay type: functional; procedure, shortened: as §2
Mus musculus [25] = assay: Mean survival time taken as number of days before illness due to Plasmodium berghei when mice (Mus musculus) treated with 3.125 mg/kg dose for 4 days; assay type: functional; procedure, shortened: as §2

| SMILES | Vascular accumulation ratio (Plasmodium falciparum [1]) | pKa [2] | BHIA50 [4] | Ratio (MAC15A [5]) | IC50 (Plasmodium falciparum [6]) | IC50 (MAC15A [7]) | Mean survival time (Mus musculus [12]) | further results |
| --- | --- | --- | --- | --- | --- | --- | --- | --- |
| C[n+]1c2ccccc2cc2[nH]c3c([N+](=O)[O-])cc([N+](=O)[O-])cc3c21.[Cl-] | 0.813 | 6.4 | 0.92 | – | – | – | – | IC50 (Plasmodium falciparum [3]): 0.0065 µM |
| Cc1ccc2cc3[nH]c4ccccc4c3[n+](C)c2c1.[Cl-] | – | – | – | 23.6 | 0.149 µM | 3.51 µM | – | – |
| COc1ccc2c(c1)cc1[nH]c3ccccc3c1[n+]2C.[Cl-] | 79.43 | 11.4 | 1.96 | 4.54 | 0.95 µM | 4.31 µM | 5 days | Mean survival time (Mus musculus [8]): 5 days; Parasitemia (Mus musculus [9]): 12.08%; Suppression of parasitemia (Mus musculus [10]): 9.3%; IC50 (Plasmodium falciparum [3]): 0.95 µM; Ratio (Plasmodium falciparum [11]): 1; IC50 (Plasmodium falciparum [13]): 0.95 µM |
| C[n+]1c2ccc(Br)cc2cc2[nH]c3ccc(Br)cc3c21.[Cl-] | 77.9 | 9.1 | 1.53 | 123 | – | – | 10 days | Suppression of parasitemia (Mus musculus [14]): 75.4%; Parasitemia (Mus musculus [15]): 1.24%; Suppression of parasitemia (Mus musculus [16]): 91.4%; Parasitemia (Mus musculus [17]): 3.55%; Parasitemia (Mus musculus [18]): 12.1%; Suppression of parasitemia (Mus musculus [19]): 15.9%; Mean survival time (Mus musculus [20]): 11.8 days; Parasitemia (Mus musculus [21]): 7.67%; Suppression of parasitemia (Mus musculus [22]): 46.7%; Mean survival time (Mus musculus [23]): 11.6 days; Ratio (Plasmodium falciparum [11]): 0.99; Mean survival time (Mus musculus [24]): 15 days; Mean survival time (Mus musculus [25]): 10 days |
| C[n+]1c2cc(Cl)ccc2cc2[nH]c3ccccc3c21.[Cl-] | – | – | – | 3.9 | 0.448 µM | 1.75 µM | – | – |
| C[n+]1c2ccc(F)cc2cc2[nH]c3ccc(Br)cc3c21.[Cl-] | – | – | – | 21.4 | 0.063 µM | 1.35 µM | – | – |
| C[n+]1c2ccc(Br)cc2cc2[nH]c3ccc([N+](=O)[O-])cc3c21.[Cl-] | – | – | – | 14.7 | 0.07 µM | 1.03 µM | 6.4 days | Parasitemia (Mus musculus [15]): 1.34%; Suppression of parasitemia (Mus musculus [16]): 90.75%; Mean survival time (Mus musculus [24]): 13 days |
| C[n+]1c2ccccc2cc2[nH]c3c([N+](=O)[O-])cccc3c21.[Cl-] | 78.94 | 9.6 | 0.84 | – | – | – | – | IC50 (Plasmodium falciparum [3]): 6.85 µM |
| C[n+]1c2ccccc2cc2[nH]c3cc(Cl)ccc3c21.[I-] | – | – | – | – | – | – | 9.6 days | Mean survival time (Mus musculus [24]): 14 days |
| Cc1ccc2c(c1)cc1[nH]c3ccccc3c1[n+]2C.[Cl-] | – | – | – | 9.81 | 0.419 µM | 4.11 µM | – | – |
| Cc1ccc2cc3[nH]c4ccc(Br)cc4c3[n+](C)c2c1.[Cl-] | – | – | – | 20 | 0.26 µM | 5.21 µM | – | – |
| C[n+]1c2ccc(Br)cc2cc2[nH]c3ccccc3c21 | 79.3 | 10.2 | 0.63 | – | – | – | – | – |
